Here are results for eight compounds from PubChem BioAssay.

The source made the active and inactive calls.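 How the source made its calls, unless noted: active means fluorescence slope higher than the sample average by over 3 SD (cut at about -0.22 in these data, passing the limit was not always enough); inactive means the rest.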

Test [1] in a line: inhibitors of TNFa-induced NFkB p65 translocation, primary screen, imaging, HUVEC, MLSMR starter and 10KST1 sets (AID 438;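 active means inhibition above 20% together with a positive visual image hit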;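 further: compound added about 3h40 before a 20 min TNFalpha stimulation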;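 on inhibition: signal is the nuclear over cytoplasmic p65 intensity ratio per well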). The following applies: HUVEC TNFa-induced p65 nuclear translocation; cell count: measured here: nuclei count (cytotoxicity indicator), at 2.08 µM unless noted; inhibition: at 2 µM, stronger effect = higher value unless noted.
Test [2] is described as follows: inhibitors of E-selectin induction by TNFa, primary screen, imaging, HUVEC, immunofluorescence, MLSMR starter and 10KST1 sets (AID 487;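 active means visually confirmed hit in the image check and inhibition above 20%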;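 on inhibition: signal is fraction of cell area covered by stained E-selectin grains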;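 on nuclei count: 100% = median nuclei count of all wells on the same plate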). The following applies: HUVEC TNFalpha-induced E-selectin immunofluorescence imaging, at 2 µM; inhibition: stronger effect = higher value; nuclei count: measured here: cell number, toxicity.
A short description of test [3]: DUSP6 inhibitors restoring Erk phosphorylation by chemical complementation, primary imaging in DUSP6-transfected HeLa (AID 609;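 active means compounds giving at least 50% inhibition in the cell-based MKP-3 phosphatase rescue imaging test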;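 on inhibition: phospho-Erk level distribution per well compared with pooled transfected vehicle control wells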). The following applies: HeLa MKP-3 transfected, phospho-Erk imaging KS statistic, at 10 µM.
For test [4], the target named is Dual specificity protein phosphatase 6 (Homo sapiens) (UniProt Q16828). Described as above. The following applies: HeLa MKP-3 transfected, phospho-Erk imaging KS statistic, at 10 µM, stronger effect = higher value.
The target of test [5] is Voltage-gated potassium channel subunit beta-2 (Rattus norvegicus) (UniProt P62483). In words: KvBeta enzyme negative modulators, primary screen, biochemical, NADPH fluorescence (AID 622).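 Further: slope of raw intensity against log time taken from 70 to 1610 s.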 As to conditions: recombinant KvBeta, 4-cyanobenzaldehyde reduction, at 10 µM, stronger effect = higher value.
The target is the same in test [6]. In words: KvBeta positive modulators, primary screen, biochemical, NADPH fluorescence (AID 623;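 active means NADPH fluorescence slope more negative than the mean of all samples by about 3 SD, 99.7% confidence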;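 further: fluorescence intensity change per second fitted from 20 to 320 s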). As to conditions: Recombinant KvBeta, NADPH fluorescence decrease slope, 10 min; at 10 µM; stronger effect = lower value.
Test [7] concerns the target Alpha-2C adrenergic receptor (Homo sapiens) (UniProt P18825). In words: modulators of alpha2C/GIRK thallium flux, primary screen, cell-based, HEK293 alpha2C/GIRK1/2 (AID 624;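 active means fluorescence slope after compound addition differing from the mean of all screened samples at 99.7% confidence, in either direction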;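 further: slope of fluorescence ratio to pre-addition baseline per second over 15 to 24 s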). As to conditions: thallium flux BTC fluorescence, at 10 µM, actives lie on both sides.
The nature of test [8]: inhibitors of larval lipid processing in zebrafish, primary screen, whole organism, PED6 fluorescence, gall bladder and intestine (AID 686;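 active means a full or partial loss of lipid-probe fluorescence in the fish gall bladder, intestine or both, judged by eye; inactive means no fluorescence loss, or compound toxic to the fish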;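 further: larvae 5 to 7 days old with five fish per well; signal comes from phospholipase A2 cleavage of quenched PED6 carried via bile; overnight exposure to compound and PED6 before scoring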). The following applies: Zebrafish larvae PED6 lipid processing, fluorescence scoring. In short, it runs like this:
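Also added: quenched phospholipase substrate PED6, 100 nM final, ingested by larvae; System: zebrafish larvae, 5-7 d; Quantity: 5 larvae per well; Compound: 20 µM single dose; Schedule: overnight compound and PED6 incubation; Read-out: visual per-well fluorescence inhibition score; Measured by: By-eye fluorescence microscopy; Medium: E3.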

A short description of test [9]: inhibitors of Chlamydomonas gravitaxis, primary screen, whole organism, Chlamydomonas reinhardtii, WT vs cilia-less mutant, absorbance, 96-well (AID 463189;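 active means inhibition at or above 50% relative to wild type and mutant plate controls; inactive means inhibition below 50%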;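 further: 0% = wild type cc124 cells in DMSO and 100% = ciliumless bld1 mutant cells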). The following applies: OD600 absorbance, 2 days, at 10 µM, stronger effect = higher value.
The mark [10] stands for this setting: measured here: cell density z-score.
Where [11] appears, read: measured here: nuclear c-Myc green intensity z-score.
Where [12] appears, read: measured here: nuclear pErk red intensity z-score, stronger effect = higher value.

Sequence of Dual specificity protein phosphatase 6 (Homo sapiens) (Q16828 whole entry, looked up): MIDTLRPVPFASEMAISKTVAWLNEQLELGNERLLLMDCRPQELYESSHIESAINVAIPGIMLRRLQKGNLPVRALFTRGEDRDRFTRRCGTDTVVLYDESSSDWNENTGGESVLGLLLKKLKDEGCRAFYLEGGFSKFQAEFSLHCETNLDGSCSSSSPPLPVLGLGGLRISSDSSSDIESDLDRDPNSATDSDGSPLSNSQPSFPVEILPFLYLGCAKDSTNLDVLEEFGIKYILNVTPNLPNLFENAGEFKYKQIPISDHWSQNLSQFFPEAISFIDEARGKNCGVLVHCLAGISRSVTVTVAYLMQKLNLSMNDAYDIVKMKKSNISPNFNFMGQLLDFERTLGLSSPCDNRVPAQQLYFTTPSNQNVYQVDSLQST
Sequence of Alpha-2C adrenergic receptor (Homo sapiens) (P18825 whole entry, looked up): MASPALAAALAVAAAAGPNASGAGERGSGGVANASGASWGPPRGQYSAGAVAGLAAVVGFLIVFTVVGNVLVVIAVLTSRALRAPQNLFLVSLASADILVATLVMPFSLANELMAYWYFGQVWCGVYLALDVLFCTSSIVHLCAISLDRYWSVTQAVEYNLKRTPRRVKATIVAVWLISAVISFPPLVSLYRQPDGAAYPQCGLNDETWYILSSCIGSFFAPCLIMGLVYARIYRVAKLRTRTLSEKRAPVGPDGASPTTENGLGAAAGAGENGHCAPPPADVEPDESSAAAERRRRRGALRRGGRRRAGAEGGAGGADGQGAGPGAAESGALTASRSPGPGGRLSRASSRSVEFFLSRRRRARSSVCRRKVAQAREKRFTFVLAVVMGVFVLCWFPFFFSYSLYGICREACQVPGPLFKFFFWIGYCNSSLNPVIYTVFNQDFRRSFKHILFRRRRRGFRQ
Sequence of Voltage-gated potassium channel subunit beta-2 (Rattus norvegicus) (P62483 whole entry, looked up): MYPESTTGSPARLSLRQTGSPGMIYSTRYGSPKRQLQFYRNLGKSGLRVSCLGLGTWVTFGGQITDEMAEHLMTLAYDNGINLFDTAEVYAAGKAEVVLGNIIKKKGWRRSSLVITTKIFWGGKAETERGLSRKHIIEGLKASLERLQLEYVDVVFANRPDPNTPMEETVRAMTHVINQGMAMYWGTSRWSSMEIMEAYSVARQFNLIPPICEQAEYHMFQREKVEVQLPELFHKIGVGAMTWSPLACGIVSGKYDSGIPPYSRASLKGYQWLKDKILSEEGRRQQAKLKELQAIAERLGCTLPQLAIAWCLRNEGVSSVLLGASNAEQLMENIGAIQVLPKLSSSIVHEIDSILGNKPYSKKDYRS

Consider `CCOc1ccccc1-n1c(O)c(C=Nc2c(C)n(C)n(-c3ccccc3)c2=O)c(=O)[nH]c1=O`, for which, in test [1], the cell count was 629. The inhibition (usually the relative decrease from the control value, in per cent) is -13.3% (inactive) in [1], -48.3% (inactive) in test [2], 22.7% (inactive) in [4] and 0.366% (inactive) in [9]. The nuclei count in [2] was determined as 148%. Moreover, the z-score in test [3] (setting [10]) was 1.53; in [3] (setting [11]), -0.137; in [3] (setting [12]), 0.143. Also, in [5], the fluorescence slope was -0.432 (inactive). Besides, the NADPH fluorescence slope in test [6] is -4.9e-06 (inactive). Also, the slope in test [7] is 0.00796 (inactive). Further, in test [8], the result was inactive.
In turn, `CC1(C)CC(=O)C(C=NCCN2CCN(C(=O)Cc3ccc(F)cc3)CC2)=C(O)C1` gave a cell count in [1] of 580. For the same compound, the inhibition in [1] was 5.6% (inactive); in test [2] it was -57.7% (inactive); in [4] it was 17.8% (inactive); in [9], -8.15% (inactive). For the same compound, the nuclei count in test [2] is 140%. In addition, the z-score is 0.866 in [3] (setting [10]), 1.58 in test [3] (setting [11]) and -0.927 in [3] (setting [12]). Also, the fluorescence slope in test [5] was -0.481 (inactive). Besides, in [6], the NADPH fluorescence slope is -3.6e-05 (inactive). Moreover, the slope in [7] is 0.00584 (inactive). The compound was classed as inactive in test [8].
Regarding `COc1cccc(-n2c(O)c(C=NCCN3CCOCC3)c(=O)[nH]c2=O)c1`, the cell count in test [1] came to 512. For the same compound, the inhibition in test [1] was -1.1% (inactive); in [2], -10.1% (inactive); in test [4], -5.26% (inactive); in [9], -13% (inactive). Further, in test [2], the nuclei count came to 92.8%. Further, the figures for the z-score in [3] (setting [10]), in [3] (setting [11]) and in test [3] (setting [12]) were -1.1, 2.1 and 0.315, respectively. In addition, the fluorescence slope in test [5] is -0.386 (inactive). Besides, the NADPH fluorescence slope in test [6] was -1.1e-05 (inactive). Also, the slope in [7] is 0.00613 (inactive). Further, the compound was called inactive in [8].
Compound `CC(C)OC(=O)c1c(N)n(Cc2ccco2)c2nc3ccccc3nc12` gave a cell count in test [1] of 337. Also, the inhibition in test [1] is -5.5% (inactive); in [2], -136% (inactive); in test [4] it was -4.7% (inactive); in [9] it was 1.76% (inactive). The nuclei count in test [2] was 108%. The results for the z-score in [3] (setting [10]), in test [3] (setting [11]) and in test [3] (setting [12]) were -1.01, 1.4 and -1.07, respectively. In [5], the fluorescence slope is -0.101 (inactive). Moreover, in test [6], the NADPH fluorescence slope is 1e-05 (inactive). Further, in test [7], the slope is 0.00512 (inactive). For the same compound, the compound was called inactive in test [8].
In the case of `COCCOC(=O)C1=C(N)Oc2c(c(=O)oc3ccccc23)[C@@]12C(=O)Nc1ccccc12`, the cell count in test [1] stood at 600. Also, the inhibition in test [1] is -9.7% (inactive); in test [2], -14.5% (inactive); in [4] it was -2.29% (inactive); in test [9] it was -16.3% (inactive). Also, in test [2], the nuclei count is 105%. For the same compound, the z-score in [3] (setting [10]) is 0.613; in test [3] (setting [11]), 0.851; in test [3] (setting [12]), -1.5. Also, in test [5], the fluorescence slope was -0.499 (inactive). Further, the NADPH fluorescence slope in [6] is 2.1e-05 (inactive). Further, in test [7], the slope was 0.00465 (inactive). Besides, the result in test [8] was inactive.
As for `O=c1[nH]c(=O)n(Cc2ccco2)c(O)c1C=NCc1ccc2c(c1)OCO2`, in test [1], the cell count was 562. Also, the inhibition in test [1] was -4.8% (inactive); in test [2] it was 50.7% (inactive); in test [4] it was -8.76% (inactive); in test [9] it was 18.3% (inactive). The nuclei count in [2] turned out to be 148%. The results for the z-score in test [3] (setting [10]), in [3] (setting [11]) and in test [3] (setting [12]) were -1.72, -1.79 and -0.396, respectively. Also, the fluorescence slope in test [5] was -0.254 (inactive). Besides, the NADPH fluorescence slope in test [6] is -1.2e-06 (inactive). Further, in test [7], the slope is 0.00624 (inactive). For the same compound, in test [8], the compound was called inactive.
In turn, `Cc1c(N=Cc2c(O)n(CCc3ccc(F)cc3)c(=O)[nH]c2=O)c(=O)n(-c2ccccc2)n1C` yielded a cell count in test [1] of 647. In addition, the inhibition is -28% (inactive) in [1], -9.6% (inactive) in test [2], -0.624% (inactive) in test [4] and 8% (inactive) in test [9]. In test [2], this compound had a nuclei count of 155%. Also, the z-score in [3] (setting [10]) was -1.16; in test [3] (setting [11]), -1.2; in test [3] (setting [12]), 1.06. In addition, the fluorescence slope in test [5] was -0.389 (inactive). The NADPH fluorescence slope in test [6] is -4.5e-05 (inactive). Also, in test [7], the slope was 0.0062 (inactive). Besides, the outcome in test [8] was “active; weak signal in gallbladder and intestine”.
For the compound `Cc1c(N=Cc2c(O)n(CCc3ccccc3)c(=O)[nH]c2=O)c(=O)n(-c2ccccc2)n1C`, the cell count in test [1] worked out at 613. The inhibition was -20.6% (inactive) in test [1], -12.1% (inactive) in [2], 14.4% (inactive) in test [4] and 41.8% (inactive) in test [9]. In test [2], this compound registered a nuclei count of 104%. In addition, the z-score was 1.02 in test [3] (setting [10]), -1.15 in test [3] (setting [11]) and -0.939 in [3] (setting [12]). Further, the fluorescence slope in test [5] is -0.465 (inactive). The NADPH fluorescence slope in [6] was -1.6e-05 (inactive). For the same compound, the slope in test [7] was 0.00632 (inactive). Further, the compound was called inactive in test [8].
